Consider 25 compounds from ChEMBL document CHEMBL1153860, “Design, synthesis and structure-activity relationships of antiproliferative 1,3-disubstituted urea derivatives” (Eur J Med Chem, 2009).

The subject of test [1] is KB. Kind of test: Antiproliferative activity against human KB cells after 48 hrs by MTT assay. It is filed as functional, cell-based. Put shortly:
(§1)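 Cells seeded at 7 × 10³/well and grown for 24 h. Exponentially growing cells were then exposed for 48 h to final concentrations of 0.1–100. MTT was added for 4 h, followed by 10% SDS in 0.01 N HCl at 37 °C for 18 h, and absorbance was read at 570 nm. Survival was expressed as % of untreated cells. IC50 was taken from six-well replicates in at least two independent experiments.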

Test [2] in a line: Antiproliferative activity against human L02 cells after 48 hrs by MTT assay. It is filed as cell-based. The conditions noted are these: L02, 48 h. Put shortly:
as §1

In the case of `CN(C)C(=O)N(CCN1CCOCC1)Cc1ccc([N+](=O)[O-])cc1`, the IC50 in test [1] stood at 0.75 µM; in test [2] it was 65 µM. Take `CCOC(=O)N1CCC(N(Cc2ccc(O)cc2)C(=O)N(C)C)CC1`: in test [1], half-maximal inhibition (IC50) required 48.6 µM. The same measure, in the same setting: then `CN(C)C(=O)N(Cc1ccco1)Cc1cc(Br)ccc1O`, with 32.8 µM; and `CCOC(=O)N1CCC(N(Cc2cc(Br)ccc2O)C(=O)N(C)C)CC1`, with 24.6 µM. Still for that read-out and setting: for `CN(C)C(=O)N(Cc1ccco1)Cc1cc(Cl)ccc1O` the value was 49.5 µM.

For the compound `CN(C)C(=O)N(CCCN1CCOCC1)Cc1cccc([N+](=O)[O-])c1`, the IC50 in test [1] was found to be 0.17 µM; in test [2] it was 134 µM. With `CN(C)C(=O)N(CCCN1CCOCC1)Cc1cc(Cl)ccc1O`, the figures for the IC50 in test [1] and in test [2] were 1.75 µM and 81 µM, respectively. On the same counts, the results for `CN(C)C(=O)N(CCCN1CCOCC1)Cc1cc(Br)ccc1O` are 9 µM and 86 µM. In test [1], `CN(C)C(=O)N(Cc1cccc([N+](=O)[O-])c1)Cc1ccco1` showed an IC50 of 23.8 µM. Regarding `COc1cc([C@@H]2c3cc4c(cc3[C@@H](O[C@@H]3O[C@@H]5CO[C@@H](C)O[C@H]5[C@H](O)[C@H]3O)[C@H]3COC(=O)[C@H]23)OCO4)cc(OC)c1O` [ETOPOSIDE], the values for the IC50 in test [1] and in test [2] were 0.42 µM and 13 µM, respectively. `CN(C)C(=O)N(Cc1ccc([N+](=O)[O-])cc1)Cc1ccco1` came in with a half-maximal inhibitory concentration (IC50) in test [1] of 17.5 µM. Consider `CN(C)C(=O)N(CCCN1CCOCC1)Cc1ccc(O)cc1`, for which the half-inhibitory concentration (IC50) in test [1] stood at 2.88 µM; in test [2] it was 109 µM. Turning to `CN(C)C(=O)N(CCCN1CCOCC1)Cc1cc([N+](=O)[O-])ccc1O`, the 50% inhibitory concentration (IC50) in test [1] amounted to 3.3 µM; in test [2] it was 125 µM. `CCOC(=O)N1CCC(N(Cc2cccc([N+](=O)[O-])c2)C(=O)N(C)C)CC1`: in test [1], it took 15.6 µM to reach half-maximal inhibition (IC50). The same measure, in the same setting: then `CCOC(=O)N1CCC(N(Cc2ccc([N+](=O)[O-])cc2)C(=O)N(C)C)CC1`, with 16.4 µM; and `CN(C)C(=O)N(Cc1ccc(O)cc1)Cc1ccco1`, with 52.1 µM.

In the case of `CN(C)C(=O)N(CCN1CCOCC1)Cc1cc(Cl)ccc1O`, the values for the 50% inhibitory concentration (IC50) in test [1] and in test [2] were 2.24 µM and 82 µM, respectively. In the same order, the values of `CN(C)C(=O)N(CCN1CCOCC1)Cc1cccc([N+](=O)[O-])c1` are 0.09 µM and 155 µM. On the same counts, the results for `CN(C)C(=O)N(CCN1CCOCC1)Cc1cc([N+](=O)[O-])ccc1O` are 4.8 µM and 26 µM. For `CN(C)C(=O)N(Cc1ccco1)Cc1cc([N+](=O)[O-])ccc1O`, in test [1], the midpoint of inhibition, the IC50, lay at 20.8 µM. Regarding `CN(C)C(=O)N(CCN1CCOCC1)Cc1ccc(O)cc1`, the IC50 in test [1] amounted to 4.25 µM; in test [2] it was 81 µM. In the same order, the values of `CN(C)C(=O)N(CCCN1CCOCC1)Cc1ccc([N+](=O)[O-])cc1` are 0.52 µM and 85 µM.

With `CCOC(=O)N1CCC(N(Cc2cc([N+](=O)[O-])ccc2O)C(=O)N(C)C)CC1`, the IC50 in test [1] turned out to be 24.2 µM.

In test [1], `CCOC(=O)N1CCC(N(Cc2cc(Cl)ccc2O)C(=O)N(C)C)CC1` showed a half-inhibitory concentration (IC50) of 25.7 µM. The IC50 values of the last two compounds are within 1.5-fold of each other. On to `CN(C)C(=O)N(CCN1CCOCC1)Cc1cc(Br)ccc1O`, for which the concentration for half-maximal inhibition (IC50) in test [1] turned out to be 7.3 µM; in test [2], 21 µM.

By IC50 is commonly meant the concentration at which inhibition is half-maximal. A higher IC50 goes with lower potency.
